Rows were chosen to be rich in hits. Some 2.4% of all compounds tested hit in one or more screens of this group.
L929 necroptosis = L929 zVAD cell death inhibition. L929 zVAD necroptosis rescue, ATP luminescence, 24 h; with zVAD 60 µM. viability rescue, % at 10 µM. 220,000 compounds, 0.38% hits;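 active means activation, scaled between plate controls, above about 75%, limit read from the data; inactive means activation under that limit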;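 further: 0% = zVAD with DMSO and 100% = DMSO alone without zVAD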
Autophagy HCS = autophagy modulation, high-content screen | MEF GFP-LC3 puncta imaging; test concentration mostly 10 µM | calls only at 10 µM (by protocol) | 190,000 compounds, 0.98% hits;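 active means percentage of spot-positive cells more than 3 SD above its plate mean, without a fluorescence outlier flag or 80% toxicity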;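 further: spot-positive cell cutoff set from DMSO-treated cells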
Hck-Nef inh = human Hck-Nef kinase inhibition; AID 463187; 220,000 compounds, 0.68% hits; Recombinant Hck-YEEI plus Nef, Z-Lyte FRET kinase assay; inhibition, % at 20 µM; P08631;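 active means Hck-Nef kinase inhibition above about 50%, limit read from the data; inactive means inhibition below that limit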;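 further: 0% = DMSO with Hck plus Nef and 100% = Hck alone without Nef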
Target sequence (P08631 whole entry, looked up): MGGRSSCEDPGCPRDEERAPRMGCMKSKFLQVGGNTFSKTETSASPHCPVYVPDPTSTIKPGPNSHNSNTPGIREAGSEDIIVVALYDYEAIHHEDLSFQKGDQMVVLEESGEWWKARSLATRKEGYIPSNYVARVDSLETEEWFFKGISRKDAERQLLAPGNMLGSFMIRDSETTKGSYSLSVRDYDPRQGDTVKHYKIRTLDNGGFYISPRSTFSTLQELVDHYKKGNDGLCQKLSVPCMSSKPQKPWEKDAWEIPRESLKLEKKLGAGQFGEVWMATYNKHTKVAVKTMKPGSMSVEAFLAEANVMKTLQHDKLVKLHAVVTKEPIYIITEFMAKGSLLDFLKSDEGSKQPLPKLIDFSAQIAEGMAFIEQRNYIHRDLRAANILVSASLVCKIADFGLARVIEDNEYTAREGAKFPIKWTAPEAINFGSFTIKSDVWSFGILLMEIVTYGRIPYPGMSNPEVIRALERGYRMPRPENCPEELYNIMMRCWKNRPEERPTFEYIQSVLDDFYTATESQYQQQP
Mdm2 ligase inh = blocks human Mdm2 ubiquitin ligase activity. Q00987. cell-based MDM2 ubiquitination luciferase reporter, 2 h; 0 = plate control, 100 = twice control, blank-subtracted. signal enhancement, % at 5 µM. 210,000 compounds, 0.11% hits;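 active means signal enhancement of 30% or more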;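 further: luminescence tracks abundance of the self-degrading MDM2-luciferase fusion protein; higher signal means inhibition of MDM2 E3 ligase activity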
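system = mammalian cells stably expressing self-ubiquitinating, self-degrading MDM2 E3–luciferase fusion | quantity = 2000 cells per well seeded | incubation = 4 h cell settling then 2 h compound exposure, 37 °C | signal = SteadyLite luminescence, 15 min reagent step | benchmarks = plate control and blank wells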
TNF death inh = inhibitors of TNF-alpha induced necroptosis in Jurkat FADD-/- cells | AID 463075 | 220,000 compounds, 0.068% hits | activation (protection from cell death), % at 10 µM | Jurkat FADD-/- TNF necroptosis rescue, ATP luminescence, 24 h; 0 = TNF only, 100 = no-TNF cells;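 active means activation, meaning protection from cell death, of at least 50% relative to plate controls; inactive means activation below 50%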;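 further: necroptosis triggered by 40 ng/mL TNF-alpha added together with compound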
Dynein transport = blocks dynein driven cargo transport along microtubules | 3617.4 mouse cells, GR-EGFP nuclear translocation imaging; test concentration mostly 20 µM; stimulated with dexamethasone, 1 µM; hits give low values | z-score, hits read low | 220,000 compounds, 0.47% hits | AID 1381;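 active means plate z-score of nuclear minus cytoplasmic receptor signal below a set negative limit, without overly bright fluorescence or cell loss, cut at about -3.5 in these data, passing the limit was not always enough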;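 further: z-score of nuclear minus cytoplasmic ring GR-EGFP intensity difference per well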
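Also added – dexamethasone, 1.0 µM final · Buffer or medium – tet-free, stripped-serum medium · Schedule – induction 48 h, compound 1 h, agonist 30 min · Detection – formaldehyde fixation, Hoechst nuclear stain, 10x automated fluorescence imaging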
Active calls of the source: *.

Cc1onc(-c2ccccc2)c1-c1nc2ccccc2c(=O)o1 was read as L929 necroptosis -1, Autophagy HCS inactive, Hck-Nef inh 3, Mdm2 ligase inh -2, TNF death inh -15 and Dynein transport -0.2.
`S=C(NCc1ccco1)Nc1cccc(Cl)c1Cl` gave L929 necroptosis 0, Hck-Nef inh 21, Mdm2 ligase inh -13, TNF death inh -2 and Dynein transport -0.62.
CCOC(=O)c1ccc(NC(=O)c2nc[nH]c2C(=O)N2CCN(c3ccccc3)CC2)cc1 was read as L929 necroptosis 0, Hck-Nef inh 5, Mdm2 ligase inh 0, TNF death inh 0 and Dynein transport 1.5.
`Cc1cc(/C=C2\SC(=S)NC2=O)c(C)n1-c1cccc(O)c1` gave L929 necroptosis 2, Hck-Nef inh 65*, Mdm2 ligase inh -23, TNF death inh 0 and Dynein transport -0.15.
Screening COCCCNC(=O)c1c(N)n(-c2ccc(S(N)(=O)=O)cc2)c2nc3ccccc3nc12 returned L929 necroptosis 0, Autophagy HCS inactive, Hck-Nef inh 11, Mdm2 ligase inh -17, TNF death inh -4 and Dynein transport -0.11.
For COc1ccc(-n2cnc3cc(NCc4cccs4)ccc32)cc1 the results were L929 necroptosis 73, Autophagy HCS inactive, Hck-Nef inh 12, Mdm2 ligase inh -6, TNF death inh -5 and Dynein transport -0.6.
Cc1ccc2c(c1)c(-c1ccccc1)nc1nnnn12 was read as L929 necroptosis 1, Autophagy HCS inactive, Hck-Nef inh 23, Mdm2 ligase inh -3, TNF death inh 0 and Dynein transport -0.057.
`Cc1ccc(C(=O)N/C(=C\c2ccc3c(c2)OCO3)C(=O)Nc2ccc(C(=O)O)cc2)cc1` gave L929 necroptosis 2, Autophagy HCS inactive, Hck-Nef inh 2, Mdm2 ligase inh -9, TNF death inh 0 and Dynein transport -0.82.
COC(=O)c1sccc1NC(=O)/C=C\c1ccc(Cl)cc1Cl was read as L929 necroptosis 0, Autophagy HCS active, Hck-Nef inh 8, Mdm2 ligase inh -22, TNF death inh -2 and Dynein transport 0.46.
Screening CCN(CC)S(=O)(=O)c1ccc(C(=O)Nc2cc3oc4ccccc4c3cc2OC)cc1 returned L929 necroptosis 2, Autophagy HCS active, Hck-Nef inh 3, Mdm2 ligase inh 1, TNF death inh 5 and Dynein transport -0.4.
For Nc1nc(-c2ccccn2)nc(N)c1Cc1ccc(Cl)cc1Cl the results were L929 necroptosis 21, Autophagy HCS active, Hck-Nef inh 17, Mdm2 ligase inh -7, TNF death inh 0 and Dynein transport -0.23.
O=C(CC1SCCNC1=O)Nc1cccc([N+](=O)[O-])c1 (configuration not stated) was read as L929 necroptosis 0, Hck-Nef inh 15, Mdm2 ligase inh -80, TNF death inh 0 and Dynein transport 0.19.
COc1cc(/C=C2/CC/C(=C/c3ccc(O)c(OC)c3)C2=O)ccc1O was read as L929 necroptosis 5, Hck-Nef inh 10, Mdm2 ligase inh -1, TNF death inh -25 and Dynein transport -1.
Screening CCOC(=O)c1ccc(NC(=O)CN2C(=O)CSC(C)C2=O)cc1 (configuration not stated) returned L929 necroptosis 0, Autophagy HCS inactive, Hck-Nef inh 3, Mdm2 ligase inh 3, TNF death inh 1 and Dynein transport -0.78.
`O=C(CC1SC(=Nc2ccccc2)N(CCO)C1=O)Nc1ccccc1` (configuration not stated) gave L929 necroptosis 6, Autophagy HCS inactive, Hck-Nef inh 14, Mdm2 ligase inh 4, TNF death inh 3 and Dynein transport -0.22.
CCOC(=O)c1cc2c(=O)n3cccc(C)c3nc2n(C)c1=N was read as L929 necroptosis 7, Autophagy HCS inactive, Hck-Nef inh 148*, Mdm2 ligase inh -7, TNF death inh -5 and Dynein transport -0.81.
Screening O=[N+]([O-])c1ccc(Oc2cccc(F)c2)c2ccncc12 returned L929 necroptosis 1, Autophagy HCS active, Hck-Nef inh 6, Mdm2 ligase inh -15, TNF death inh -4 and Dynein transport -0.59.
Screening COc1ccc(-c2ncncc2-c2csc(C)n2)c(O)c1 returned L929 necroptosis -1, Autophagy HCS active, Hck-Nef inh 10, Mdm2 ligase inh -18, TNF death inh 0 and Dynein transport -0.17.
Screening O=C1CCN(Cc2ccccc2)S(=O)(=O)c2ccccc21 returned L929 necroptosis 0, Hck-Nef inh 22, Mdm2 ligase inh 40*, TNF death inh 2 and Dynein transport 0.52.
Cc1cc(NC(=O)c2cc3cccc([N+](=O)[O-])c3[nH]2)ccc1F was read as L929 necroptosis 5, Hck-Nef inh 24, Mdm2 ligase inh -10, TNF death inh -1 and Dynein transport 0.099.
Cc1cccc(C)c1NC(=O)NC1(C(=O)NCCCN2CCOCC2)CCCCC1 was read as L929 necroptosis 0, Autophagy HCS inactive, Hck-Nef inh 7, Mdm2 ligase inh -9, TNF death inh 0 and Dynein transport -0.48.
For CCCCCCn1c(SCCCC)nc2c1c(=O)[nH]c(=O)n2C the results were L929 necroptosis 0, Autophagy HCS inactive, Hck-Nef inh 1, Mdm2 ligase inh -5, TNF death inh -2 and Dynein transport -0.58.
For O=C(NCc1cccnc1)c1ccccc1CCc1ccccc1 the results were L929 necroptosis 0, Autophagy HCS inactive, Hck-Nef inh -5, Mdm2 ligase inh -15, TNF death inh 0 and Dynein transport 0.99.
`COc1ccc(-c2csc(Nc3ccc(C)cn3)n2)cc1OC` gave L929 necroptosis 4, Autophagy HCS inactive, Hck-Nef inh 21, Mdm2 ligase inh -11, TNF death inh 1 and Dynein transport 1.6.
Cc1nc(SCC(=O)Nc2nc3ccccc3s2)c(C#N)c(C)c1C was read as L929 necroptosis 1, Autophagy HCS inactive, Hck-Nef inh 9, Mdm2 ligase inh -80, TNF death inh 8 and Dynein transport 0.083.
`Cc1ccc(C)c(NC(=O)Cn2nnc(-c3ccc(N4CCOCC4)cc3)n2)c1` gave L929 necroptosis -1, Autophagy HCS active, Hck-Nef inh 27, Mdm2 ligase inh -3, TNF death inh -4 and Dynein transport 0.28.
Screening Cc1ccc(NC(=O)Cn2nnc(-c3ccccc3NC(=O)c3cccs3)n2)cc1 returned L929 necroptosis -2, Autophagy HCS active, Hck-Nef inh 2, Mdm2 ligase inh -9, TNF death inh -15 and Dynein transport 0.3.

Source: PubChem (several laboratories)
